Legend:
[1] = test system: Human immunodeficiency virus 1; assay: Antiviral activity against HIV1 in human CEM cells; type: functional, organism-based; details: Human immunodeficiency virus 1, CCRF-CEM
Summary of the method: (§1)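 CEM/0 cells at 4 × 10⁵ cells/mL infected with HIV-1 or HIV-2 (ROD, stocks from infected MT-4 supernatants) at ~100 CCID₅₀/mL, mixed 1:1 with serial compound dilutions. Giant cell formation scored microscopically after 4-5 days.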

[2] = (§2) Cytotoxicity against human CEM cells; type: cell-based, CCRF-CEM; details: CEM cells
Summary of the method: (§3)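 Wild-type CEM cells exposed to test compound dilutions. Value reported as 50% cytotoxic concentration.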

[3] = (§4) Stability in human CEM cell extract assessed as hydrolysis half life at pH 6.9; type: ADME, CCRF-CEM; details: CEM cell extract
[4] = Stability in 25 mM phosphate buffer assessed as hydrolysis half life at pH 7.3; type: physicochemical; details: for half-life: phosphate buffer; for t1/2: buffer
[5] = test system: Human immunodeficiency virus 2; assay: Antiviral activity against HIV2 ROD in thymidine kinase deficient human CEM cells; type: functional, organism-based, CCRF-CEM
Summary of the method: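 Thymidine kinase-deficient CEM/TK⁻ cells at 4 × 10⁵ cells/mL infected with HIV-2 ROD at ~100 CCID₅₀/mL, then mixed 1:1 with compound dilutions. Microscopic scoring of giant cell formation at 4-5 days. EC50 is the mean of two to three independent experiments.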

[6] = test system: Human immunodeficiency virus 2; assay: Antiviral activity against HIV2 ROD in human CEM cells; type: functional, organism-based, CCRF-CEM; summary of the method: as §1
Serum = assay: Stability in human serum assessed as hydrolysis half life at pH 6.8; type: ADME, cell-free
Summary of the method: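 Human serum at 50%, diluted with phosphate buffered saline to pH 6.8. Triester conversion followed over time and hydrolysis half-life derived.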

CCRF-CEM [7] = assay: as §2; type: cell-based; details: ccrf-cem; summary of the method: as §3
CCRF-CEM [8] = assay: as §4; type: ADME; details: ccrf-cem
[9] = Human immunodeficiency virus 2, ROD, CCRF-CEM

Compound	EC50 [1] [nM]	CC50 [2] [nM]	half-life [3] [h]	half-life [4] [h]	EC50 [5, 9] [nM]	EC50 [6, 9] [nM]	t1/2 (Serum) [h]	CC50 (CCRF-CEM [7]) [nM]	t1/2 (CCRF-CEM [8]) [h]	t1/2 [4] [h]	EC50 ([6]; ccrf-cem) [nM]	EC50 ([5]; ccrf-cem) [nM]
Cc1cn([C@H]2C=C[C@@H](COP3(=O)OCc4cc(CCC(=O)NCC(=O)OCc5ccccc5)ccc4O3)O2)c(=O)[nH]c1=O (some centres not stated)	310	75000	4.8	6.2	400	470	–	–	–	–	–	–
COC(=O)[C@@H]1CCCN1C(=O)CCc1ccc2c(c1)COP(=O)(OC[C@@H]1C=C[C@H](n3cc(C)c(=O)[nH]c3=O)O1)O2 (some centres not stated)	1300	182000	1.1	7.9	2800	1600	–	–	–	–	–	–
COC(=O)[C@H](C)NC(=O)CCc1ccc2c(c1)COP(=O)(OC[C@@H]1C=C[C@H](n3cc(C)c(=O)[nH]c3=O)O1)O2 (some centres not stated)	800	152000	1.1	6.4	2500	700	–	–	–	–	–	–
Cc1cn([C@H]2C=C[C@@H](COP3(=O)OCc4cc(CCC(=O)N[C@@H](C)C(=O)OCc5ccccc5)ccc4O3)O2)c(=O)[nH]c1=O (stereo in doubt; form 1)	–	–	–	–	–	–	4.4	48000	0.5	4.5	300	–
Cc1cn([C@H]2C=C[C@@H](COP3(=O)OCc4cc(CCC(=O)N[C@@H](C)C(=O)OCc5ccccc5)ccc4O3)O2)c(=O)[nH]c1=O (stereo in doubt; form 3)	300	–	–	6.4	–	400	–	23000	–	–	–	300
Cc1cn([C@H]2C=C[C@@H](COP3(=O)OCc4cc(CCC(=O)N5CCC[C@H]5C(=O)OCc5ccccc5)ccc4O3)O2)c(=O)[nH]c1=O (some centres not stated)	700	46000	0.4	6.1	21000	1100	–	–	–	–	–	–
COC(=O)[C@@H](C)NC(=O)CCc1ccc2c(c1)COP(=O)(OC[C@@H]1C=C[C@H](n3cc(C)c(=O)[nH]c3=O)O1)O2 (some centres not stated)	400	61000	6.2	5	4200	400	–	–	–	–	–	–
Cc1cn([C@H]2C=C[C@@H](COP3(=O)OCc4cc(CCC(=O)N[C@@H](C)C(=O)OC(C)(C)C)ccc4O3)O2)c(=O)[nH]c1=O (some centres not stated)	300	53000	6.8	5.7	3800	400	–	–	–	–	–	–
Cc1cn([C@H]2C=C[C@@H](CO)O2)c(=O)[nH]c1=O [STAVUDINE]	480	234000	–	–	47500	630	–	–	–	–	–	–
COC(=O)CNC(=O)CCc1ccc2c(c1)COP(=O)(OC[C@@H]1C=C[C@H](n3cc(C)c(=O)[nH]c3=O)O1)O2 (some centres not stated)	2000	220000	4.5	6.5	4000	1600	–	–	–	–	–	–
Cc1cn([C@H]2C=C[C@@H](COP3(=O)OCc4cc(CCC(=O)O)ccc4O3)O2)c(=O)[nH]c1=O (some centres not stated)	140	74000	–	13	50000	800	–	–	–	–	–	–
Cc1cn([C@H]2C=C[C@@H](COP3(=O)OCc4cc(CCC(=O)N[C@@H](C)C(=O)OCc5ccccc5)ccc4O3)O2)c(=O)[nH]c1=O (stereo in doubt; form 2)	–	–	0.5	–	–	–	1.3	61000	–	8.8	–	1000
Cc1cn([C@H]2C=C[C@@H](COP3(=O)OCc4cc(CCC(=O)N[C@@H](C)C(=O)O)ccc4O3)O2)c(=O)[nH]c1=O (some centres not stated)	500	77000	7	12	4100	400	–	–	–	–	–	–
